Measurements published in the RNAGym collection of RNA variant scans (doi:10.1126/science.aae0568).
Variants at the floor of the assay were thinned out.

B1: tRNA (parent)
chain: GUUCCGUUGGCGUAAUGGUAACGCGUCUCCCUCCUAAGGAGAAGACUGCGGGUUCGAGUCCCGUACGGAACG

Variants of: B1
Test: yeast fitness relative to wild type (ratio to wild type); higher = fitter; tRNA-Arg(CCU), competitive growth, 37 C, YPD
Summary of the method: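 A pool of Saccharomyces cerevisiae strains, each with a tRNA-Arg(CCU) gene variant at the native genomic locus, was competed in YPD at 37°C for 24 hours across six parallel replicates. The variants had been chemically synthesised at a 3% per-site mutation rate over 69 sites, and gene amplicons before and after competition were read by 100-nucleotide paired-end sequencing. Darwinian fitness relative to wild type rested on changes in genotype frequencies. Genotypes required ≥ 100 starting reads, and estimates < 0.5 were set to 0.5.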

Going from GUUCCGUUGGCGUAAUGGUAACGCGUCUCCCUCCUAAGGAGAAGACUGCGGGUUAGUGUCCCGUAUGGAACG [C55A A57U C66U] to GUUCCGUUGGCGUAAUGGUAACGCGUCUCCCUCCUAAGGAGAAGACUGCGGGUAAGAGUCCCGUAGGGACCG [U54A C55A C66G A70C], the yeast fitness falls from 0.574 to ≤ 0.5.

GUUCCGUUGGCGUAAUGGUAACGCGUCUCCCUCCUAAGGAGAAGACUGCGGGUGCGAGUCCCGUGCGUACCG [U54G A65G G68U A70C] and GUUCCGUUGGCGUAAUGGUAACGCGUCUCCCUCCUAAGGAGAAGACUGCGGGUUAGAGUCCCGUCCGAAACG [C55A A65C G68A] cannot be ordered by yeast fitness: ≤ 0.5 for the first, ≤ 0.5 for the second.

First: GUUCCGUUGGCGUAAUGGUAACGCGUCUCCCUCCUAAGGAGAAGACUGCGGGUACGAGUGCCGUAUGGAACG [U54A C60G C66U]
Second: GUUCCGUUGGCGUAAUGGUAACGCGUCUCCCUCCUAAGGAGAAGACUGCGGGUAUGAGUCCCGUACGGAACG [U54A C55U]
The yeast fitness of the first is lower: ≤ 0.5 for the first, 0.615 for the second.

GUUCCGUUGGCGUAAUGGUAACGCGUCUCCCUCCUAAGGAGAAGACUGCGGGUGCGAGUCGCGUACGGAACG [U54G C61G] and GUUCCGUUGGCGUAAUGGUAACGCGUCUCCCUCCUAAGGAGAAGACUGCGGGUGCGAGUCACGUACGGAACG [U54G C61A] cannot be ordered by yeast fitness: ≤ 0.5 for the first, ≤ 0.5 for the second.

Compared with GUUCCGUUGGCGUAAUGGUAACGCGUCUCCCUCCUAAGGAGAAGACUGCGGGUCCGAGUCCAGUACGGAACG [U54C C62A], GUUCCGUUGGCGUAAUGGUAACGCGUCUCCCUCCUAAGGAGAAGACUGCGGGUGCGAGUCCCGUUCAGAACG [U54G A65U G67A] is lower in yeast fitness: 0.595 for the first, 0.545 for the second.

First: GUUCCGUUGGCGUAAUGGUAACGCGUCUCCCUCCUAAGGAGAAGACUGCGGGUCCGUGUACCGUACGCAACG [U54C A57U C60A G68C]
Second: GUUCCGUUGGCGUAAUGGUAACGCGUCUCCCUCCUAAGGAGAAGACUGCGGGUCCGAGUCCCGUGCGGAACG [U54C A65G]
The yeast fitness of the first is lower: ≤ 0.5 for the first, 0.97 for the second.

Going from GUUCCGUUGGCGUAAUGGUAACGCGUCUCCCUCCUAAGGAGAAGACUGCGGGUCCGAGUCCCGUCCGGAACG [U54C A65C] to GUUCCGUUGGCGUAAUGGUAACGCGUCUCCCUCCUAAGGAGAAGACUGCGGGUACGAGUCGCGUACGGCACG [U54A C61G A69C], the yeast fitness falls from 0.862 to 0.57.

Going from GUUCCGUUGGCGUAAUGGUAACGCGUCUCCCUCCUAAGGAGAAGACUGCGGGUUAGAGUCCGGUACGGCACG [C55A C62G A69C] to GUUCCGUUGGCGUAAUGGUAACGCGUCUCCCUCCUAAGGAGAAGACUGCGGGUAGGAGUCCCGUCCGGAACG [U54A C55G A65C], the yeast fitness rises from ≤ 0.5 to 0.627.

First: GUUCCGUUGGCGUAAUGGUAACGCGUCUCCCUCCUAAGGAGAAGACUGCGGGUCCGAGUCUCGUACGGAACG [U54C C61U]
Second: GUUCCGUUGGCGUAAUGGUAACGCGUCUCCCUCCUAAGGAGAAGACUGCGGGUCCGAGUCACGUACGGAACG [U54C C61A]
The yeast fitness of the first is higher: 0.868 for the first, 0.776 for the second.

Compared with GUUCCGUUGGCGUAAUGGUAACGCGUCUCCCUCCUAAGGAGAAGACUGCGGGUCCGAGUCGCGUACGGAACG [U54C C61G], GUUCCGUUGGCGUAAUGGUAACGCGUCUCCCUCCUAAGGAGAAGACUGCGGGUACGAGUCCUGUGCGAAACG [U54A C62U A65G G68A] is lower in yeast fitness: 0.713 for the first, ≤ 0.5 for the second.

Going from GUUCCGUUGGCGUAAUGGUAACGCGUCUCCCUCCUAAGGAGAAGACUGCGGGUCCGAGUCCCGAACGGUACG [U54C U64A A69U] to GUUCCGUUGGCGUAAUGGUAACGCGUCUCCCUCCUAAGGAGAAGACUGCGGGUUAGAGUCCUGUAUGGAACG [C55A C62U C66U], the yeast fitness falls from 0.698 to 0.517.

Compared with GUUCCGUUGGCGUAAUGGUAACGCGUCUCCCUCCUAAGGAGAAGACUGCGGGUUACAGUCCCGUACGGAACG [C55A G56C], GUUCCGUUGGCGUAAUGGUAACGCGUCUCCCUCCUAAGGAGAAGACUGCGGGUCCGAGUCCUGUACGCAACG [U54C C62U G68C] is lower in yeast fitness: 0.522 for the first, ≤ 0.5 for the second.

First: GUUCCGUUGGCGUAAUGGUAACGCGUCUCCCUCCUAAGGAGAAGACUGCGGGUACCAGUCCCGUACGGAACG [U54A G56C]
Second: GUUCCGUUGGCGUAAUGGUAACGCGUCUCCCUCCUAAGGAGAAGACUGCGGGUACGAGUCCCGUACAGAACG [U54A G67A]
The yeast fitness of the first is higher: 0.691 for the first, 0.656 for the second.

First: GUUCCGUUGGCGUAAUGGUAACGCGUCUCCCUCCUAAGGAGAAGACUGCGGGUUAGAGUCCUGUACGGAACG [C55A C62U]
Second: GUUCCGUUGGCGUAAUGGUAACGCGUCUCCCUCCUAAGGAGAAGACUGCGGGUGCGAGUCGCGUUCGGAACG [U54G C61G A65U]
The yeast fitness of the first is higher: 0.685 for the first, 0.596 for the second.

Compared with GUUCCGUUGGCGUAAUGGUAACGCGUCUCCCUCCUAAGGAGAAGACUGCGGGUGCGAGUCCGGUACGGAACG [U54G C62G], GUUCCGUUGGCGUAAUGGUAACGCGUCUCCCUCCUAAGGAGAAGACUGCGGGUGCGAGUCCCGUUCGGAACG [U54G A65U] is lower in yeast fitness: 0.559 for the first, ≤ 0.5 for the second.

First: GUUCCGUUGGCGUAAUGGUAACGCGUCUCCCUCCUAAGGAGAAGACUGCGGGUACGAGCCCCGCACGGAACG [U54A U59C U64C]
Second: GUUCCGUUGGCGUAAUGGUAACGCGUCUCCCUCCUAAGGAGAAGACUGCGGGUCCGAGUCCCGUAAGGAACG [U54C C66A]
The yeast fitness of the first is lower: ≤ 0.5 for the first, 0.595 for the second.

Compared with GUUCCGUUGGCGUAAUGGUAACGCGUCUCCCUCCUAAGGAGAAGACUGCGGGUCGGUGUCCUGUACGGAACG [U54C C55G A57U C62U], GUUCCGUUGGCGUAAUGGUAACGCGUCUCCCUCCUAAGGAGAAGACUGCGGGUCCGAGUUCCGUACGGAACG [U54C C60U] is higher in yeast fitness: ≤ 0.5 for the first, 0.546 for the second.

GUUCCGUUGGCGUAAUGGUAACGCGUCUCCCUCCUAAGGAGAAGACUGCGGGUGCGAGUUCCGUACGGAACG [U54G C60U] and GUUCCGUUGGCGUAAUGGUAACGCGUCUCCCUCCUAAGGAGAAGACUGCGGGUCCAAGUCCAGUACGGAACG [U54C G56A C62A] cannot be ordered by yeast fitness: ≤ 0.5 for the first, ≤ 0.5 for the second.

Going from GUUCCGUUGGCGUAAUGGUAACGCGUCUCCCUCCUAAGGAGAAGACUGCGGGUGCGAGUCCCGUAAGGAACG [U54G C66A] to GUUCCGUUGGCGUAAUGGUAACGCGUCUCCCUCCUAAGGAGAAGACUGCGGGUGCGAGUCCCGUAUGGAACG [U54G C66U], the yeast fitness rises from 0.549 to 0.653.
